Data on one compound can be found in ChEMBL document CHEMBL3259756 (J Nat Prod, 2014).

Series [1] can be described thus: Cytotoxicity against doxorubicin-resistant human Saos2 cells assessed as effect on cell survival up to 1 ug/mL after 72 hrs by MTT assay. The class given is cell-based. Conditions: saos-2, 72 h; call rule not given here. In outline: (§1)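 MTT survival assay. Cells seeded 24 h beforehand (1 × 10^4 SAOS-2-DX or 5 × 10^3 Me30966 per well). Voacamine 0.5 or 1.0 μg/mL given alone or 30 min before doxorubicin (Me30966: 0.1 or 0.5 μg/mL; SAOS-2-DX: 0.5 or 1.0 μg/mL). Read at 24 h for Me30966 and 72 h for SAOS-2-DX. Three independent experiments, mean ± SD.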

Series [2] can be described thus: Cytotoxicity against wild type human Saos2 cells assessed as cell mortality at 5 ug/mL after 24 hrs by trypan blue staining-based flow cytometric analysis. The conditions noted are these: saos-2, 24 h. In short, it runs like this:
(§2)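 Trypan blue exclusion read by flow cytometry. Cells exposed to voacamine at 0.1, 1.0 or 5.0 μg/mL (in DMSO; DMSO-only cultures as extra control) for 4 or 24 h, resuspended in ice-cold PBS, stained with trypan blue (final 0.8 μM) and analysed at once; % dead cells. Three independent experiments, mean ± SD.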

Series [3] is described as follows: Cytotoxicity against doxorubicin-resistant human Saos2 cells assessed as cell mortality at 0.1 to 5 ug/mL after 4 hrs by trypan blue staining-based flow cytometric analysis. The conditions noted are these: saos-2, 4 h. In short, it runs like this: as §2
Series [4] is described as follows: Cytotoxicity against P-gp-deficient human Me30966 cells assessed as induction of morphological changes at 1 ug/mL by phase contrast microscopic analysis. It counts as ADME, cell-based. In short, it runs like this:
(§3)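 Monolayers viewed by phase contrast microscopy against untreated controls. SAOS-2-DX given 1.0 μg/mL voacamine plus 1.0 μg/mL doxorubicin; Me30966 given 1.0 μg/mL voacamine plus 0.5 μg/mL doxorubicin.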

Series [5] is described as follows: Cytotoxicity against P-gp-deficient human Me30966 cells assessed as cell mortality at 5 ug/mL after 24 hrs by trypan blue staining-based flow cytometric analysis. It counts as ADME. In outline:
as §2

For series [6], the target named is T1, ATP-dependent translocase ABCB1 (Homo sapiens, UniProt P08183). Put plainly: Inhibition of p-gp in doxorubicin-resistant human Saos2 cells assessed as potentiation of doxorubicin-induced cytotoxicity by measuring cell survival at 1 ug/mL pretreated for 30 mins followed by 1 ug/mL doxorubicin addition measured after 72 hrs by MTT assay relative to doxorubicin-treated cell. The class given is cell-based. The conditions noted are these: saos-2, 72 h. In short, it runs like this:
as §1

Series [7] can be described thus: Cytotoxicity against P-gp-deficient human Me30966 cells assessed as cell mortality at 0.1 to 5 ug/mL after 4 hrs by trypan blue staining-based flow cytometric analysis. The class given is ADME. In short, it runs like this: as §2
Series [8] addresses T1, ATP-dependent translocase ABCB1. The series is described as follows: Inhibition of p-gp in doxorubicin-resistant human Saos2 cells assessed as increase in intracellular doxorubicin retention at 1 ug/mL after 2 hrs by flow cytometric analysis. The conditions noted are these: saos-2, 2 h. The class given is cell-based. In outline:
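Efflux by flow cytometry. Cells loaded 1 h with 1.0 μg/mL doxorubicin, washed in PBS, then reincubated 2 h at 37 °C in drug-free medium with or without voacamine (1.0 μg/mL) or cyclosporin A (5.0 μM). Detached, resuspended in ice-cold PBS, analysed for retained doxorubicin fluorescence. Three independent experiments, mean ± SD.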

For series [9] the target is unchanged. The series is described as follows: Inhibition of p-gp in doxorubicin-resistant human Saos2 cells assessed as intracellular doxorubicin distribution in nuclei at 1 ug/mL after 2 to 3 hrs by laser scanning confocal microscopic analysis. The class given is cell-based. The conditions noted are these: saos-2. In short, it runs like this:
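Living SAOS-2-DX cells, with SAOS-2-WT for reference, treated with doxorubicin alone or with voacamine or cyclosporin A as in the flow cytometry uptake/efflux protocol. Intracellular, including nuclear, doxorubicin fluorescence located by laser scanning confocal microscopy.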

Series [10] can be described thus: Cytotoxicity against P-gp-deficient human Me30966 cells assessed as effect on cell survival at 0.5 to 1 ug/mL pretreated for 30 mins followed by 1 ug/mL doxorubicin addition measured after 24 hrs by MTT assay relative to doxorubicin-treated cell. It counts as ADME, cell-based.
Series [11] is described as follows: Cytotoxicity against wild type human Saos2 cells assessed as cell mortality at 0.1 to 5 ug/mL after 4 hrs by trypan blue staining-based flow cytometric analysis. The conditions noted are these: saos-2, 4 h. In short, it runs like this:
as §2

For series [12], the target named is T1, ATP-dependent translocase ABCB1. Put plainly: Inhibition of p-gp in doxorubicin-resistant human Saos2 cells assessed as increase in doxorubicin uptake at 1 ug/mL after 3 hrs by flow cytometric analysis. Conditions: saos-2, 3 h. The class given is cell-based. In outline:
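Doxorubicin accumulation by flow cytometry. Osteosarcoma or melanoma cells exposed for 3 h to doxorubicin 1.0 μg/mL alone, with voacamine 1.0 μg/mL, or with cyclosporin A 5.0 μM (control). Cells detached with EDTA/trypsin (10^6 cells/mL), resuspended in ice-cold PBS, 488 nm excitation. Three independent experiments, mean ± SD.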

The nature of series [13]: Cytotoxicity against human AG1522 cells assessed as cell mortality at 0.1 to 5 ug/mL after 4 hrs by trypan blue staining-based flow cytometric analysis. In outline:
as §2

Series [14] concerns the target T1, ATP-dependent translocase ABCB1. The series is described as follows: Inhibition of p-gp in doxorubicin-resistant human Saos2 cells assessed as potentiation of doxorubicin-induced cytotoxicity by measuring cell survival at 0.5 ug/mL pretreated for 30 mins followed by 1 ug/mL doxorubicin addition measured after 72 hrs by MTT assay relative to doxorubicin-treated cell. The conditions noted are these: saos-2, 72 h. The class given is cell-based. In outline:
as §1

A short description of series [15]: Cytotoxicity against human AG1522 cells assessed as cell mortality at 5 ug/mL after 24 hrs by trypan blue staining-based flow cytometric analysis. In short, it runs like this: as §2
Series [16] is described as follows: Cytotoxicity against doxorubicin-resistant human Saos2 cells assessed as cell mortality at 5 ug/mL after 24 hrs by trypan blue staining-based flow cytometric analysis. Conditions: saos-2, 24 h. In outline:
as §2

In series [17] the target is T1, ATP-dependent translocase ABCB1. Put plainly: Inhibition of p-gp in doxorubicin-resistant human Saos2 cells assessed as potentiation of doxorubicin-induced cytotoxicity by measuring cell survival at 0.5 ug/mL pretreated for 30 mins followed by 0.5 ug/mL doxorubicin addition measured after 72 hrs by MTT assay relative to doxorubicin-treated cell. It counts as cell-based. The conditions noted are these: saos-2, 72 h. In outline:
as §1

Series [18] can be described thus: Cytotoxicity against doxorubicin-resistant human Saos2 cells assessed as induction of morphological changes at 1 ug/mL by phase contrast microscopic analysis. The class given is cell-based. The conditions noted are these: saos-2. In outline:
as §3

Series [19] deals with T1, ATP-dependent translocase ABCB1. Put plainly: Inhibition of p-gp in doxorubicin-resistant human Saos2 cells assessed as potentiation of 1 ug/mL doxorubicin-induced cytotoxicity by measuring induction of morphological changes at 1 ug/mL by phase contrast microscopic analysis. The class given is cell-based. The conditions noted are these: saos-2. In outline:
as §3

The target of a further series is P-gp (ABCB1) (Homo sapiens, UniProt P08183). The series is described as follows: Inhibition of p-gp in doxorubicin-resistant human Saos2 cells assessed as potentiation of doxorubicin-induced cytotoxicity by measuring cell survival at 1 ug/mL pretreated for 30 mins followed by 0.5 ug/mL doxorubicin addition measured after 72 hrs by MTT assay relative to doxorubicin-treated cell. It counts as cell-based, SAOS-2. The conditions noted are these: probe doxorubicin, read-out: Survival. In short, it runs like this:
as §1

T1 sequence (P08183 whole entry): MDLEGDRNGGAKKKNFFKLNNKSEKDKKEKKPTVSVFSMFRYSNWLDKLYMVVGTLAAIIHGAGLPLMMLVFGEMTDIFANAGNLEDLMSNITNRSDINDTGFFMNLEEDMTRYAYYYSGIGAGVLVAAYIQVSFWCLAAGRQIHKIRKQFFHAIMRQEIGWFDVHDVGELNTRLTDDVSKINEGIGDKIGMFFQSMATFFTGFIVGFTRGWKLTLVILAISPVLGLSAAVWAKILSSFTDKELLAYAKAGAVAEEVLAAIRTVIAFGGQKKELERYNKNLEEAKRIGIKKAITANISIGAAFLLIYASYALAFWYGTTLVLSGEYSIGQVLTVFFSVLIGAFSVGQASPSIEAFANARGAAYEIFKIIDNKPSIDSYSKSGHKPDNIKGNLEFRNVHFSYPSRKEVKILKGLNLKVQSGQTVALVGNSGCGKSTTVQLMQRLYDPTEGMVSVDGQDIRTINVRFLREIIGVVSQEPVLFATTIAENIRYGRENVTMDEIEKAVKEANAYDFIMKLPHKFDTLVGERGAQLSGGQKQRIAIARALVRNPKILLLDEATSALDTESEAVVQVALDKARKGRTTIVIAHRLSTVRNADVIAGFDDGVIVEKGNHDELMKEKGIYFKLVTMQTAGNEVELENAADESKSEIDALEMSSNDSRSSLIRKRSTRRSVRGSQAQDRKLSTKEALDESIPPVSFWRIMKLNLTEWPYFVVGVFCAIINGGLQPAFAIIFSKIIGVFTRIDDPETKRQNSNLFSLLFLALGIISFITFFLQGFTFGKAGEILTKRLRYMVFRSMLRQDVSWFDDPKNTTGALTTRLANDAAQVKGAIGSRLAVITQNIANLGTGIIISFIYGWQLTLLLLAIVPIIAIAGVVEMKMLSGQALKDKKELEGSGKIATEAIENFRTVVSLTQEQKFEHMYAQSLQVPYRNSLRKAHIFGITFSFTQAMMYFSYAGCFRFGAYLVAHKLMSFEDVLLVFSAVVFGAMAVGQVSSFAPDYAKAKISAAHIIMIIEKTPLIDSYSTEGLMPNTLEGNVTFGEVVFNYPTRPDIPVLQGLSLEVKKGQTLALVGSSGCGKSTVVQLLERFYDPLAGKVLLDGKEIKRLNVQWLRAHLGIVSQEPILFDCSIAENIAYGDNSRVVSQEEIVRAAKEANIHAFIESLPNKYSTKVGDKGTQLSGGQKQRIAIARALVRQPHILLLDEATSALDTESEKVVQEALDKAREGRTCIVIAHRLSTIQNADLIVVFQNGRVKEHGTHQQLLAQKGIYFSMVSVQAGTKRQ
Chain of P-gp (ABCB1) (P08183 whole entry): as above

`CC=C1CN(C)C2Cc3c([nH]c4ccccc34)C(c3cc4[nH]c5c(c4cc3OC)CCN3CC4CC(CC)C3C5(C(=O)OC)C4)CC1C2C(=O)OC` (stereo not given) [VOACAMINE]: the Activity result was “Non-toxic” in series [1]; “Toxic” in series [2]; “Non-toxic” in series [3]; “Non-toxic” in [4]; “Toxic” in series [5]; “Non-toxic” in [7]. Also, the Activity result was “Non-toxic” in series [10]; “Non-toxic” in series [11]; “Non-toxic” in series [13]; “Toxic” in series [15]; “Toxic” in series [16]; “Non-toxic” in series [18]. The “inhibition (INH)” value in series [6], in series [8], in series [9], in series [12], in [14] and in series [17] was “Active” throughout. Moreover, the “inhibition (INH)” value in series [19] is recorded as “Active”. Moreover, the viability at 72 h, 1 ug/mL on P-gp (ABCB1) came to 50%.
